Results from different studies.
Sample: plasma

Cc1cc(S(=O)(=O)N[C@H]2CC[C@H](CN3CCN(c4ccc(C5CCC(=O)NC5=O)c(Cl)c4)CC3)CC2)ccc1Nc1ncc(C(F)(F)F)c(N2CCC[C@](C)(O)C2)n1 (stereo partly shown) — bioavailability (rat; oral, 10 mg/kg): 25%
COc1nc(-c2cccc(-c3ccccc3)c2C)ccc1CNCCNC(=O)CCCCCCCCCCC(=O)N1CCN(CCNC(=O)c2cc3c(=O)n4cccc(C)c4nc3n(CCc3cccs3)c2=N)CC1 — bioavailability (male Sprague-Dawley rat; intraperitoneal, 4 mg/kg): 74.8%
C[C@H]1Oc2cc(cnc2N)-c2c(nn(C)c2C#N)CN(C)C(=O)c2ccc(F)cc21 — bioavailability (Sprague-Dawley rat; oral): 8.6%
COc1ccc(N(Cc2csc(-c3ccccc3)n2)C(=O)CCCCCC(=O)NO)cc1 — bioavailability (female Sprague-Dawley rat; oral): 10.3%
CCCCC(=O)Nc1ccc(-c2ccc3ncn(CCC)c(=O)c3c2)cn1 — bioavailability (male rat; oral, 10 mg/kg): 21.1%
O=C1CCC(N2Cc3cc(C4CCN(Cc5ccccc5)CC4)ccc3C2=O)C(=O)N1 (stereo not shown) — bioavailability (male Sprague-Dawley rat; oral, 3 mg/kg): 36.2%
Cc1cc(S(=O)(=O)N[C@H]2CC[C@H](CN3CCN(c4cccc(NC5CCC(=O)NC5=O)c4)CC3)CC2)ccc1Nc1ncc(C(F)(F)F)c(N2CCC[C@](C)(O)C2)n1 (stereo partly shown) — bioavailability (rat; oral, 10 mg/kg): 13%
COc1cc(-c2cc(C(C)=O)n3ccccc23)c(OC)cc1Cn1ccnc1 — bioavailability (male Sprague-Dawley rat; oral, 5 mg/kg): 50.3%
Cc1cc(S(=O)(=O)NC2CC(N3CCN(CC4CCN(c5ccc6c(c5F)n(C)c(=O)n6C5CCC(=O)NC5=O)CC4)CC3)C2)ccc1Nc1ncc(C(F)(F)F)c(N2CCCC(C)(O)C2)n1 (stereo not shown) — bioavailability (rat; oral, 10 mg/kg): 1%
CC(C)C[C@H](NC(=O)NCc1cn(-c2ccccc2C(=O)OCn2cc(F)c(=O)[nH]c2=O)nn1)C(=O)NO — bioavailability (male Sprague-Dawley rat; oral, 50 mg/kg): ~0.64%
